# Results published in ChEMBL document CHEMBL1157623, “Benzyl 1,2,3,5,11,11a-hexahydro-3,3-dimethyl-1-oxo-6H-imidazo[3',4':1,2]pyridin[3,4-b]indole-2-substituted acetates: One-pot-preparation, anti-tumor activity, docking toward DNA and 3D QSAR analysis” (Bioorg Med Chem, 2010).
# Experiments:
# [1] = Lipophilicity, log K at 10 uM after 40 mins by HPLC analysis; format: physicochemical
# Method in brief: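 Sample at 10^-5 M analysed by reversed-phase C18 HPLC, eluted with CH3OH/H2O 0.7/0.3 at 1 mL/min for 40 min, UV detection at 254.8 nm. Retention time tR recorded; acetone peak taken as t0 (1.591 min). Log K = Log[(tR − t0)/t0].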
# PC-3 = experiment: Antiproliferative activity against human PC3 cells after 3 days by sulforhodamine B assay; format: functional, cell-based; conditions: PC-3, 72 h
# Method in brief: (§1)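 Freshly trypsinized cells seeded at 5000 per well; compounds added from DMSO-diluted stock at 60, 6, 0.6, 0.06 and 0.006 µM. After 3 days, attached cells were fixed with cold 10% trichloroacetic acid, stained with 0.4% sulforhodamine B, the bound dye solubilized, and absorbance read at 562 nm. IC50 is the concentration reducing cell growth by 50%, averaged from at least three independent determinations.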
# [2] = Antiproliferative activity against human KBVIN cells after 3 days by sulforhodamine B assay; format: functional, cell-based; conditions: 72 h; method in brief: as §1
# KB = experiment: Antiproliferative activity against human KB cells after 3 days by sulforhodamine B assay; format: functional, cell-based; conditions: 72 h; method in brief: as §1
# A549 = experiment: Antiproliferative activity against human A549 cells after 3 days by sulforhodamine B assay; format: functional, cell-based; conditions: A549, 72 h; method in brief: as §1
# MCF7 = experiment: Antiproliferative activity against human MCF7 cells after 3 days by sulforhodamine B assay; format: functional, cell-based; conditions: MCF7, 72 h; method in brief: as §1
# CCRF S-180 = experiment: Antitumor activity against mouse S180 cells xenografted in ICR mouse assessed as tumor weight at 1 mg/kg, ip administered 24 hrs after tumor implantation daily for 7 consecutive days measured after 24 hrs of last dose (Rvb=1.602 +/- 0.391 g); format: functional; conditions: route intraperitoneal
# Mus musculus [3] = experiment: Toxicity in ICR mouse xenografted with mouse S180 cells assessed as brain weight at 1 mg/kg, ip administered 24 hrs after tumor implantation daily for 7 consecutive days measured after 24 hrs of last dose (Rvb=0.31 +/- 0.01 g); format: organism-based, CCRF S-180; parameters: dose 1 mg/kg, route intraperitoneal; conditions: in vivo
# [4] = Toxicity in ip dosed ICR mouse measured after 7 days post dose; format: organism-based; conditions: in vivo
# Method in brief: (§2)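 ICR mice, 10–12 weeks old, of both sexes (six males and six females, 12 per group), housed at 21 °C and fasted overnight with water available. They received a single ip injection of 10, 100 or 500 mg/kg in 0.2 mL 0.9% saline. Mice were watched continuously for 7 days for neurotoxic behaviour or death, then killed on day 7 and checked macroscopically (heart, liver, kidneys). LD50 was estimated graphically.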
# Mus musculus [5] = experiment: Toxicity in ICR mouse xenografted with mouse S180 cells assessed as body weight at 1 mg/kg, ip administered 24 hrs after tumor implantation daily for 7 consecutive days measured after 24 hrs of last dose (Rvb=33.3 +/- 2.32 g); format: organism-based, CCRF S-180; parameters: dose 1 mg/kg, route intraperitoneal; conditions: in vivo
# Mus musculus [6] = experiment: Toxicity in ICR mouse xenografted with mouse S180 cells assessed as heart weight at 1 mg/kg, ip administered 24 hrs after tumor implantation daily for 7 consecutive days measured after 24 hrs of last dose (Rvb=0.17 +/- 0.01 g); format: organism-based, CCRF S-180; parameters: dose 1 mg/kg, route intraperitoneal; conditions: in vivo
# Mus musculus [7] = experiment: Toxicity in ICR mouse assessed as change in liver weight at 10 to 500 mg/kg, ip measured on day 7 post dose by necroscopy; format: organism-based; parameters: dose 10-500 mg/kg, route intraperitoneal; conditions: in vivo
# Mus musculus [8] = experiment: Toxicity in ICR mouse assessed as mortality up to 500 mg/kg, ip measured after 7 days post dose; format: organism-based; parameters: dose 500 mg/kg, route intraperitoneal; conditions: in vivo, 168 h; method in brief: as §2
# Mus musculus [9] = experiment: Toxicity in ICR mouse xenografted with mouse S180 cells assessed as spleen weight at 1 mg/kg, ip administered 24 hrs after tumor implantation daily for 7 consecutive days measured after 24 hrs of last dose (Rvb=0.22 +/- 0.04 g); format: organism-based, CCRF S-180; parameters: dose 1 mg/kg, route intraperitoneal; conditions: in vivo
# Mus musculus [10] = experiment: Toxicity in ICR mouse xenografted with mouse S180 cells assessed as kidney weight at 1 mg/kg, ip administered 24 hrs after tumor implantation daily for 7 consecutive days measured after 24 hrs of last dose (Rvb=0.23 +/- 0.02 g); format: organism-based, CCRF S-180; parameters: dose 1 mg/kg, route intraperitoneal; conditions: in vivo
# Mus musculus [11] = experiment: Toxicity in ICR mouse assessed as change in kidney weight at 10 to 500 mg/kg, ip measured on day 7 post dose by necroscopy; format: organism-based; parameters: dose 10-500 mg/kg, route intraperitoneal; conditions: in vivo
# Mus musculus [12] = experiment: Toxicity in ICR mouse xenografted with mouse S180 cells assessed as liver weight at 1 mg/kg, ip administered 24 hrs after tumor implantation daily for 7 consecutive days measured after 24 hrs of last dose (Rvb=2.36 +/- 0.20 g); format: organism-based, CCRF S-180; parameters: dose 1 mg/kg, route intraperitoneal; conditions: in vivo
# Mus musculus [13] = experiment: Toxicity in ICR mouse assessed as change in heart weight at 10 to 500 mg/kg, ip measured on day 7 post dose by necroscopy; format: organism-based; parameters: dose 10-500 mg/kg, route intraperitoneal; conditions: in vivo
# Mus musculus [14] = experiment: Toxicity in ICR mouse xenografted with mouse S180 cells assessed as femur weight at 1 mg/kg, ip administered 24 hrs after tumor implantation daily for 7 consecutive days measured after 24 hrs of last dose (Rvb=0.056 +/- 0.006 g); format: organism-based, CCRF S-180; parameters: dose 1 mg/kg, route intraperitoneal; conditions: in vivo
# Mus musculus [15] = experiment: Neurotoxicity in ICR mouse assessed as occurrence of neurotoxic behavior at 10 to 500 mg/kg, ip measured up to 7 days post dose; format: toxicity, organism-based; parameters: dose 10-500 mg/kg, route intraperitoneal; conditions: in vivo, 168 h
# Method in brief: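 Healthy ICR mice, 10–12 weeks old, 12 per group (six male, six female), fasted overnight with water available. Single ip injection of 10, 100 or 500 mg/kg in 0.2 mL 0.9% saline. Monitored continuously up to 7 days for abnormal behavior (tremor, twitch, jumping, tetanus, supination) or death. Sacrificed on day 7; heart, liver and kidneys checked macroscopically.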
SMILES,log K [1],IC50 (PC-3) [µM],IC50 (KB) [µM],IC50 (A549) [µM],IC50 (MCF7) [µM],IC50 [2] [µM],Activity (CCRF S-180) [g],Activity (Mus musculus [3]) [g],LD50 at 168 h [4] [mg/kg],Activity (Mus musculus [5]) [g],Activity (Mus musculus [6]) [g],Activity (Mus musculus [7]),Activity (Mus musculus [8]),Activity (Mus musculus [9]) [g],Activity (Mus musculus [10]) [g],Activity (Mus musculus [11]),Activity (Mus musculus [12]) [g],Activity (Mus musculus [13]),Activity (Mus musculus [14]) [g],Activity (Mus musculus [15])
CC1(C)N2Cc3[nH]c4ccccc4c3C[C@H]2C(=O)N1[C@@H](CCCCNC(=O)OCc1ccccc1)C(=O)OCc1ccccc1,0.87,4.24,32.9,8.34,4.61,30.6,1.613,–,–,–,–,–,–,–,–,–,–,–,–,–
CC1(C)N2Cc3[nH]c4ccccc4c3C[C@H]2C(=O)N1[C@@H](CC(N)=O)C(=O)OCc1ccccc1,0.16,17,43.5,39.6,20.2,50.1,1.604,–,–,–,–,–,–,–,–,–,–,–,–,–
CC1(C)N2Cc3[nH]c4ccccc4c3C[C@H]2C(=O)N1[C@@H](Cc1ccc(O)cc1)C(=O)OCc1ccccc1,0.49,0.69,18,0.12,4.44,8.35,1.046,0.32,> 500,35.85,0.16,Non-toxic,Non-toxic,0.23,0.23,Non-toxic,2.35,Non-toxic,0.056,Non-toxic
CC1(C)N(CC(=O)OCc2ccccc2)C(=O)[C@@H]2Cc3c([nH]c4ccccc34)CN21,0.32,9.98,22.5,7.92,10.4,12.2,0.916,0.3,> 500,33.75,0.16,Non-toxic,Non-toxic,0.24,0.22,Non-toxic,2.25,Non-toxic,0.055,Non-toxic
C[C@@H](C(=O)OCc1ccccc1)N1C(=O)[C@@H]2Cc3c([nH]c4ccccc34)CN2C1(C)C,0.44,48,60.3,59.1,57,55.7,1.418,–,–,–,–,–,–,–,–,–,–,–,–,–
COc1cccc2c1C(=O)c1c(O)c3c(c(O)c1C2=O)C[C@@](O)(C(=O)CO)C[C@@H]3O[C@H]1C[C@H](N)[C@H](O)[C@H](C)O1 [DOXORUBICIN],–,–,–,–,–,–,0.817,0.32,–,27.28,0.15,–,–,0.11,0.19,–,2,–,0.046,–
CC(C)[C@@H](C(=O)OCc1ccccc1)N1C(=O)[C@@H]2Cc3c([nH]c4ccccc34)CN2C1(C)C,0.73,8.47,52,44.9,33.7,52.2,2.003,–,–,–,–,–,–,–,–,–,–,–,–,–
CC(C)C[C@@H](C(=O)OCc1ccccc1)N1C(=O)[C@@H]2Cc3c([nH]c4ccccc34)CN2C1(C)C,0.92,7.06,41.1,30.6,14.7,32.5,2.05,–,–,–,–,–,–,–,–,–,–,–,–,–

# Now from value to compound, other results behind:
log K [1],IC50 (PC-3) [µM],IC50 (KB) [µM],IC50 (A549) [µM],IC50 (MCF7) [µM],SMILES,IC50 [2] [µM],Activity (CCRF S-180) [g],Activity (Mus musculus [3]) [g],LD50 at 168 h [4] [mg/kg],Activity (Mus musculus [5]) [g],Activity (Mus musculus [6]) [g],Activity (Mus musculus [7]),Activity (Mus musculus [8]),Activity (Mus musculus [9]) [g],Activity (Mus musculus [10]) [g],Activity (Mus musculus [11]),Activity (Mus musculus [12]) [g],Activity (Mus musculus [13]),Activity (Mus musculus [14]) [g],Activity (Mus musculus [15])
1.02,13.9,38.2,23.3,19.8,CC1(C)N2Cc3[nH]c4ccccc4c3C[C@H]2C(=O)N1[C@@H](COCc1ccccc1)C(=O)OCc1ccccc1,42.3,1.793,–,–,–,–,–,–,–,–,–,–,–,–,–
1.05,40.6,46.4,35.3,43,CC1(C)N2Cc3[nH]c4ccccc4c3C[C@H]2C(=O)N1[C@@H](Cc1ccccc1)C(=O)OCc1ccccc1,41.1,1.6,–,–,–,–,–,–,–,–,–,–,–,–,–
0.25,10,42.1,38.4,20.4,CC1(C)N2Cc3[nH]c4ccccc4c3C[C@H]2C(=O)N1[C@@H](CCC(N)=O)C(=O)OCc1ccccc1,40,1.696,–,–,–,–,–,–,–,–,–,–,–,–,–
0.8,10.3,50.1,43.6,21.1,CCC(C)[C@@H](C(=O)OCc1ccccc1)N1C(=O)[C@@H]2Cc3c([nH]c4ccccc34)CN2C1(C)C (stereo partly drawn),50.9,2.846,–,–,–,–,–,–,–,–,–,–,–,–,–
1.05,35.4,40,33.6,37,CC1(C)N2Cc3[nH]c4ccccc4c3C[C@H]2C(=O)N1[C@@H](CCC(=O)OCc1ccccc1)C(=O)OCc1ccccc1,37.9,1.578,–,–,–,–,–,–,–,–,–,–,–,–,–
